The test system of one data set is Candida albicans. The experiment in a line: Antifungal activity against Candida albicans ATCC 90028 after 18 to 24 hrs. The data set is classed as functional. Put shortly: (§1)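 Broth dilution following NCCLS guidelines. Final compound concentrations ran from 0.12 to 64. MIC was taken as the lowest concentration giving 80% inhibition of growth relative to the drug-free control.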

Data set [1] can be described thus: Lethality in brine shrimp at 100 ug/ml. To be noted: artemia, in vivo; read-out: Activity. The data set is classed as organism-based.
Another data set relates to Aspergillus fumigatus. Kind of data set: Antifungal activity against Aspergillus fumigatus ATCC 13073 after 48 hrs. It counts as functional. To be noted: ATCC 13073, 48 h. Put shortly:
as §1

The test system of a further data set is Cryptococcus neoformans. Kind of data set: Antifungal activity against Cryptococcus neoformans ATCC 32045 after 48 to 72 hrs. The data set is classed as functional. The method in brief: as §1
In a further data set the test system is Pichia kudriavzevii. Kind of data set: Antifungal activity against Candida krusei ATCC 6258. The data set is classed as functional.

Converted amounts (≈) assume the structure as drawn.

The term MIC denotes the lowest concentration found to suppress growth.

As to `CCCCCCCCOc1ccc(NC(=O)C(CCCNC(=O)OC(C)(C)C)NC(=O)[C@]2(O)C[C@@H](O)[C@@H](O)[C@H](OC(=O)CCc3ccc(O)c(O)c3)C2)cc1` (stereo not given in full), the MIC with Candida albicans was above 64 µg/mL; in the data set on Aspergillus fumigatus, above 64 µg/mL; against Cryptococcus neoformans it was 4 µg/mL (≈ 5.17 µM). The mortality at 100 ug/ml in data set [1] came out at 21.1%.

In the case of `CCCCCCCCOc1ccc(NC(=O)C(CCCN)NC(=O)[C@]2(O)C[C@@H](O)[C@@H](O)[C@H](OC(=O)CCc3ccc(O)c(O)c3)C2)cc1` (stereo not given in full), the figures for the MIC in the data set on Candida albicans, with Aspergillus fumigatus and with Cryptococcus neoformans were 16 µg/mL (≈ 23.7 µM), 64 µg/mL (≈ 95 µM) and 8 µg/mL (≈ 11.9 µM), respectively. Moreover, in data set [1], the mortality at 100 ug/ml was 10.5%.

For `CCCCCCCCOc1ccc(NC(=O)C(CCCNC(=O)OC(C)(C)C)NC(=O)[C@@]2(O)C[C@@H](OC(=O)/C=C/c3ccc(O)cc3)[C@@H]3OC(C)(C)O[C@@H]3C2)cc1` (stereo not given in full), the MIC with Candida albicans, in the data set with Aspergillus fumigatus and in the data set on Cryptococcus neoformans was above 64 µg/mL in each case. Further, the mortality at 100 ug/ml in data set [1] turned out to be 0%.

Consider `CCCCCCCCOc1ccc(NC(=O)C(CCCNC(=O)OC(C)(C)C)NC(=O)[C@]2(O)C[C@@H](O)[C@@H](O)[C@H](OC(=O)/C=C/c3ccc(O)cc3)C2)cc1` (stereo not given in full), for which the minimum inhibitory concentration (MIC) against Candida albicans, against Aspergillus fumigatus and against Cryptococcus neoformans was above 64 µg/mL in each case. Also, in data set [1], the mortality at 100 ug/ml was found to be 31.6%.

Turning to `CCCCCCCCOc1ccc(NC(=O)[C@@]2(O)C[C@@H](OC(=O)/C=C/c3ccc(O)c(O)c3)[C@@H]3OC(C)(C)O[C@@H]3C2)cc1`, the MIC is 16 µg/mL (≈ 26.8 µM) against Candida albicans, above 64 µg/mL against Aspergillus fumigatus and 2 µg/mL (≈ 3.35 µM) in the data set with Cryptococcus neoformans. In addition, in data set [1], the mortality at 100 ug/ml worked out at 100%.

For `CCCCCCCCOc1ccc(NC(=O)C(NC(=O)[C@@]2(O)C[C@@H](OC(=O)/C=C/c3ccc(O)c(O)c3)[C@@H]3OC(C)(C)O[C@@H]3C2)C(C)OC(C)(C)C)cc1` (stereo not given in full), the MIC against Candida albicans was 32 µg/mL (≈ 42.4 µM); in the data set on Aspergillus fumigatus, above 64 µg/mL; against Cryptococcus neoformans, 4 µg/mL (≈ 5.3 µM). The mortality at 100 ug/ml in data set [1] was found to be 6.2%.

Turning to `CCCCCCCCOc1ccc(NC(=O)C(CC(=O)OC(C)(C)C)NC(=O)[C@]2(O)C[C@@H](O)[C@@H](O)[C@H](OC(=O)/C=C/c3ccc(O)c(O)c3)C2)cc1` (stereo not given in full), the MIC against Candida albicans is 2 µg/mL (≈ 2.74 µM); against Aspergillus fumigatus, above 64 µg/mL; with Cryptococcus neoformans it was 2 µg/mL (≈ 2.74 µM). The mortality at 100 ug/ml in data set [1] was 37.5%.

With `CCCCCCCCOc1ccc(NC(=O)C(COC(C)(C)C)NC(=O)[C@]2(O)C[C@@H](O)[C@@H](O)[C@H](OC(=O)/C=C/c3ccc(O)c(O)c3)C2)cc1` (stereo not given in full), the MIC against Candida albicans was 4 µg/mL (≈ 5.71 µM); against Aspergillus fumigatus, above 64 µg/mL; against Cryptococcus neoformans, 2 µg/mL (≈ 2.85 µM). The mortality at 100 ug/ml in data set [1] stood at 31.1%.

Consider `CCCCCCCCOc1ccc(NC(=O)C(CCCNC(=O)OC(C)(C)C)NC(=O)[C@]2(O)C[C@@H](O)[C@@H](O)[C@H](OC(=O)/C=C/c3ccc(O)c(O)c3)C2)cc1` (stereo not given in full), for which the MIC against Candida albicans was 2 µg/mL (≈ 2.59 µM); against Aspergillus fumigatus it was above 64 µg/mL; in the data set on Cryptococcus neoformans it was 1 µg/mL (≈ 1.3 µM). Besides, the mortality at 100 ug/ml in data set [1] was found to be 25%.

For the compound `CCCCCCCCOc1ccc(NC(=O)C(CCCN)NC(=O)[C@]2(O)C[C@@H](O)[C@@H](O)[C@H](OC(=O)/C=C/c3ccc(O)cc3)C2)cc1` (stereo not given in full), the MIC in the data set with Candida albicans was determined as 8 µg/mL (≈ 12.2 µM); in the data set on Aspergillus fumigatus it was 32 µg/mL (≈ 48.8 µM); in the data set with Cryptococcus neoformans, 4 µg/mL (≈ 6.1 µM). Moreover, the mortality at 100 ug/ml in data set [1] was 100%.

Consider `CCCCCCCCOc1ccc(NC(=O)C(CC(=O)OC(C)(C)C)NC(=O)[C@@]2(O)C[C@@H](OC(=O)/C=C/c3ccc(O)c(O)c3)[C@@H]3OC(C)(C)O[C@@H]3C2)cc1` (stereo not given in full), for which the MIC with Candida albicans was above 64 µg/mL; in the data set with Aspergillus fumigatus it was above 64 µg/mL; against Cryptococcus neoformans, 2 µg/mL (≈ 2.6 µM). Also, the mortality at 100 ug/ml in data set [1] was 56.2%.

Turning to `CCCCCCCCOc1ccc(NC(=O)C(CCCNC(=O)OC(C)(C)C)NC(=O)[C@@]2(O)C[C@@H](OC(=O)/C=C/c3ccc(O)c(O)c3)[C@@H]3OC(C)(C)O[C@@H]3C2)cc1` (stereo not given in full), the MIC with Candida albicans was above 64 µg/mL; with Aspergillus fumigatus, above 64 µg/mL; against Cryptococcus neoformans it was 2 µg/mL (≈ 2.46 µM). Moreover, the mortality at 100 ug/ml in data set [1] amounted to 12.5%.

As to `CCCCCCCCOc1ccc(NC(=O)C(NC(=O)[C@]2(O)C[C@@H](O)[C@@H](O)[C@H](OC(=O)/C=C/c3ccc(O)c(O)c3)C2)C(C)O)cc1` (stereo not given in full), the MIC against Candida albicans is 8 µg/mL (≈ 12.1 µM); against Pichia kudriavzevii, 2 µg/mL (≈ 3.04 µM); in the data set with Aspergillus fumigatus it was above 64 µg/mL; against Cryptococcus neoformans, 2 µg/mL (≈ 3.04 µM). The mortality at 100 ug/ml in data set [1] worked out at 12.5%.

With `CCCCCCCCOc1ccc(NC(=O)C(CCCN)NC(=O)[C@]2(O)C[C@@H](O)[C@@H](O)[C@H](OC(=O)/C=C/c3ccc(O)c(O)c3)C2)cc1` (stereo not given in full), the MIC in the data set with Candida albicans was 4 µg/mL (≈ 5.95 µM); in the data set on Aspergillus fumigatus, 16 µg/mL (≈ 23.8 µM); against Cryptococcus neoformans, 1 µg/mL (≈ 1.49 µM). The mortality at 100 ug/ml in data set [1] was 37.5%.

Consider `CCCCCCCCOc1ccc(NC(=O)C(CO)NC(=O)[C@]2(O)C[C@@H](O)[C@@H](O)[C@H](OC(=O)/C=C/c3ccc(O)c(O)c3)C2)cc1` (stereo not given in full), for which the MIC against Candida albicans is above 64 µg/mL; against Aspergillus fumigatus, above 64 µg/mL; against Cryptococcus neoformans it was 4 µg/mL (≈ 6.2 µM). Further, in data set [1], the mortality at 100 ug/ml is 18.8%.

Regarding `CCCCCCCCOc1ccc(NC(=O)C(NC(=O)[C@]2(O)C[C@@H](O)[C@@H](O)[C@H](OC(=O)/C=C/c3ccc(O)c(O)c3)C2)C(C)OC(C)(C)C)cc1` (stereo not given in full), the MIC in the data set with Candida albicans is 2 µg/mL (≈ 2.8 µM); with Pichia kudriavzevii it was 2 µg/mL (≈ 2.8 µM); with Aspergillus fumigatus, above 64 µg/mL; against Cryptococcus neoformans it was 1 µg/mL (≈ 1.4 µM). For the same compound, in data set [1], the mortality at 100 ug/ml was found to be 50%.

In the case of `CCCCCCCCOc1ccc(NC(=O)C(CC(=O)O)NC(=O)[C@]2(O)C[C@@H](O)[C@@H](O)[C@H](OC(=O)/C=C/c3ccc(O)c(O)c3)C2)cc1` (stereo not given in full), the MIC against Candida albicans is 64 µg/mL (≈ 95.1 µM); in the data set with Aspergillus fumigatus it was above 64 µg/mL; against Cryptococcus neoformans, 16 µg/mL (≈ 23.8 µM). Moreover, the mortality at 100 ug/ml in data set [1] came to 6.3%.

For the compound `CCCCCCCCOc1ccc(NC(=O)C(COC(C)(C)C)NC(=O)[C@@]2(O)C[C@@H](OC(=O)/C=C/c3ccc(O)c(O)c3)[C@@H]3OC(C)(C)O[C@@H]3C2)cc1` (stereo not given in full), the MIC against Candida albicans was 32 µg/mL (≈ 43.2 µM); in the data set on Aspergillus fumigatus it was above 64 µg/mL; in the data set on Cryptococcus neoformans, 2 µg/mL (≈ 2.7 µM). The mortality at 100 ug/ml in data set [1] turned out to be 31.3%.

Consider `CCCCCCCCOc1ccc(NC(=O)[C@]2(O)C[C@@H](O)[C@@H](O)[C@H](OC(=O)/C=C/c3ccc(O)c(O)c3)C2)cc1`, for which the MIC is 8 µg/mL (≈ 14.3 µM) in the data set with Candida albicans, above 64 µg/mL in the data set with Aspergillus fumigatus and 2 µg/mL (≈ 3.59 µM) with Cryptococcus neoformans. Also, the mortality at 100 ug/ml in data set [1] was 50%.

As for `C[C@@H]1[C@H](O)[C@@H](C)/C=C/C=C/C=C/C=C/C=C/C=C/C=C/[C@H](O[C@@H]2O[C@H](C)[C@@H](O)[C@H](N)[C@@H]2O)C[C@@H]2O[C@](O)(C[C@@H](O)C[C@@H](O)[C@H](O)CC[C@@H](O)C[C@@H](O)CC(=O)O[C@H]1C)C[C@H](O)[C@H]2C(=O)O` [AMPHOTERICIN B], the MIC against Candida albicans was determined as 0.5 µg/mL (≈ 0.541 µM).

For the compound `O=C(/C=C/c1ccc(O)c(O)c1)O[C@@H]1C[C@](O)(C(=O)O)C[C@@H](O)[C@H]1O` [CHLOROGENIC ACID], the MIC against Candida albicans and in the data set on Pichia kudriavzevii was above 64 µg/mL throughout. Besides, the mortality at 100 ug/ml in data set [1] was found to be 100%.

On to `OC(Cn1cncn1)(Cn1cncn1)c1ccc(F)cc1F` [FLUCONAZOLE], for which the minimum inhibitory concentration (MIC) was 0.25 µg/mL (≈ 0.816 µM) in the data set with Candida albicans, above 64 µg/mL with Aspergillus fumigatus and 0.5 µg/mL (≈ 1.63 µM) against Cryptococcus neoformans.

For the origin of these results see ChEMBL document CHEMBL1139798, “Synthesis of chlorogenic acid derivatives with promising antifungal activity” (Bioorg Med Chem, 2007).
